The source of these data is ChEMBL document CHEMBL1123085, “Mechanism of the differentiating action of 25-hydroxyvitamin D3 endoperoxides in human myeloid leukemia cells (HL-60)” (1985).

What all share (assay type): functional
For assay [1], the species on record is Mus musculus. Description: In vitro bone-reabsorbing activity was examined in fetal mouse calvaria prelabeled with 45 Ca at 12 nM concentration, Ca release. Summed up: (§1)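 Paired half fetal mouse calvaria, split along the midsagittal suture, were precultured 24 h at 37 °C under 5% CO₂ in air in BGJ medium containing 1 mg/mL bovine serum albumin. Halves were then moved to fresh medium with or without derivative for 6 more days. Bones were digested overnight in HCl, and ⁴⁵Ca in the medium and bone was counted. ⁴⁵Ca release % = medium/(medium+bone)×100, reported as treated/control ratio. Student's t test.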

For assay [2], the species on record is Mus musculus. Description: In vitro bone-reabsorbing activity was examined in fetal mouse calvaria prelabeled with 45 Ca at 120 nM concentration, Ca release. A digest of the protocol:
as §1

The species entered for assay [3] is Mus musculus. Description: In vitro bone-resorbing activity was examined in fetal mouse calvaria prelabeled with 45Ca at 12 nM concentration. Summed up:
as §1

For assay [4], the species on record is Mus musculus. The experiment in a line: In vitro bone-resorbing activity was examined in fetal mouse calvaria prelabeled with 45Ca at 1.2 nM concentration. Summed up:
as §1

The species named for assay [5] is Mus musculus. The experiment in a line: In vitro bone-resorbing activity was examined in fetal mouse calvaria prelabeled with 45Ca at 120 nM concentration. Summed up:
as §1

For assay [6], the species on record is Mus musculus. Description: In vitro bone-reabsorbing activity was examined in fetal mouse calvaria prelabeled with 45 Ca at 1.2 nM concentration, Ca release. Summed up:
as §1

Several values for one entry are separate records, joined by “and”; a condition that tells them apart may be missing. Equal values may be shown once.

Take `C[C@H](CCCC(C)(C)O)C1CCC2/C(=C/C3OOCC4=C3C[C@@H](O)CC4)CCCC21C` (stereo partly drawn): the T/C in assay [1] is given as 1.61; in assay [2], 2.43.
With `C[C@H](CCCC(C)(C)O)C1CCC2/C(=C/c3occ4c3CC(O)CC4)CCCC21C` (stereo partly drawn), the T/C in assay [3] was 1.63; in assay [4], 1.05 and 0.98; in assay [5] it was 2.64.
Regarding `C=C1CC[C@H](O)C/C1=C/C=C1\CCC[C@]2(C)[C@@H]([C@H](C)CCCC(C)(C)O)CC[C@@H]12` [CALCIFEDIOL ANHYDROUS], the T/C in assay [6] is 1; in assay [1], 1.33; in assay [2] it was 1.74.
